From PubChem BioAssay
NS3 helicase inh = inhibitors of Hepatitis C virus NS3 helicase. AID 1800. NS3 helicase DNA unwinding, Cy5 molecular beacon fluorescence. inhibition, % at 10.9 µM. hit rate 0.56% among 290,000;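 active = inhibition above the mean of all tested compounds plus 3 SD, set per campaign, cut at about 35% in these data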;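 note: 0% = DMSO wells and 100% = thioflavine S control wells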
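Assay system: hepatitis C virus NS3 helicase domain fragment enzyme. Also added: annealed dual-labelled DNA beacon duplex, ATP-started. Timing: 1 h reaction at 25 °C, ATP-initiated. Technique: Cy5 fluorescence at 0 and 60 min, beacon hairpin quenching. Evaluation: % inhibition of unwinding. Replication: one well per compound.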
HSF1 activator = increases HSF-1 driven luciferase reporter signal; NIH3T3-HGL HSF-1 luciferase reporter, MG132, 8 h; 100% = twice DMSO control signal; hit rate 1.7% among 300,000; activation, % at 9 µM;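 active = mean replicate activation of at least 50% with a set share of replicates each reaching 50%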;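 note: 0% = median of the neutral control wells and 100% = twice that signal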
HSF1 inhib = HSF1 inhibition; AID 2098; hit rate 0.77% among 300,000; NIH3T3-HGL HSE-luciferase, MG132-induced, luminescence 8 h; active compounds read low; activity change, negative = inhibition, % at 7.5 µM (by protocol);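 active = more than half of replicate wells show activity change below -50%, luminescence cut by over half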;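 note: luciferase reports HSF-1 transcriptional activity via heat shock element; 0% = median of DMSO wells and -100% = zero luminescence signal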
HSP90 inh = HSP90 refolding inhibition in rabbit reticulocyte lysate | luciferase refolding luminescence, 3 h | inhibition, % at 5.6 µM | hit rate 0.91% among 290,000 | AID 1789;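 active = inhibition above the screen-wide mean plus 3 SD, computed separately per campaign, cut at about 16% in these data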;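 note: 0% = DMSO wells and 100% = 60 µM geldanamycin wells; inhibitors lower the luminescence because luciferase stays unfolded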
Lipid droplet = modulators of hepatic lipid droplet formation | AID 1656 | inhibition, % at 6.5 µM | hit rate 0.4% among 240,000 | AML12 mouse hepatocytes, oleate lipid droplets, BODIPY imaging;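 active = lipid droplet intensity inhibited by at least 50%, with more than 500 cells counted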
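Material – mouse AML12 hepatocyte cell line, fixed after treatment · Compound dosing – one dose, 6.5 µM compound · Times – compound with oleate, overnight · Measured by – Image-based BODIPY and DAPI two-channel analysis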
Lipid drop inh = hepatic lipid droplet formation inhibition, confirmed. shares compounds with Lipid droplet. AML12 mouse hepatocytes, BODIPY lipid droplet imaging; droplets induced with 100 µM oleic acid. inhibition, % at 5.2 µM. hit rate 65% among 870;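 active = inhibition of lipid droplet metric at least 50%, with more than 300 cells in each of four replicates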;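 note: plate controls were DMSO with oleic acid for no effect and 5 µM Triacsin-C for full effect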
AML12 tox img = toxic to AML12 mouse hepatocytes in counter-screen. z-score at 5 µM. shares compounds with Lipid droplet. DAPI nuclear morphology cytotoxicity imaging; active compounds read high; cells fed 100 µM oleate overnight. hit rate 3% among 870; in the data active = z-score above about 6.3;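 note: compound exposure lasted overnight at 37 °C before fixation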
AML12 tox conf = AML12 hepatocyte cytotoxicity, confirmed; shares compounds with Lipid droplet; AML12 mouse hepatocyte viability, ATP luminescence; cells loaded with 100 µM oleic acid; cytotoxicity, % at 50 µM; 530 tested, under 10 active;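 active = cytotoxicity above 50% in each of four replicates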;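 note: compound exposure lasted overnight at 37 °C before the ATP read; 0% = DMSO-treated cells and 100% = wells with no cells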
* hit, by the source's call; . = no result given. Only some compounds are listed: those with a hit (about 3.8% of all), similar ones and a draw of the others.

SMILES	NS3 helicase inh	HSF1 activator	HSF1 inhib	HSP90 inh	Lipid droplet	Lipid drop inh	AML12 tox img	AML12 tox conf
COc1cccc(-n2nnnc2SCC(=O)Nc2ccccc2OC)c1	2	11	2	3	-1	.	.	.
CCCC1(c2ccccc2)NC(=O)N(CC(=O)Nc2cc(C)ccc2OC)C1=O (centres undefined)	-21	-29	-12	-6	56*	87*	-0.48	13
CCN1CCOC(CC(=O)Nc2ccc([N+](=O)[O-])cc2)C1=O (centres undefined)	22	1	-2	-2	-46	.	.	.
Cc1oc2ccc(OCc3ccccc3Cl)cc2c1C(=O)O	30	-11	1	-4	2	.	.	.
Cc1ccc(CNC(=O)CCCc2c[nH]c3ccccc23)cc1	10	11	2	3	71*	74*	0.041	8
N=c1c(C(=O)NCCN2CCOCC2)cc2c(=O)n3ccccc3nc2n1CCCN1CCOCC1	12	20	-2	-2	52*	16	-0.46	.
O=C(Nc1ccc([N+](=O)[O-])cn1)c1cc(-c2cccc(Br)c2)nc2ccccc12	9	10	-1	5	64*	64*	-0.17	10
Cc1cc(C)cc(NC(=O)N2CCC(C(=O)c3ccc(F)cc3)CC2)c1	-11	-17	-6	2	67*	96*	0.074	13
Clc1ccc(Nc2nc(NCCN3CCOCC3)nc(N3CCOCC3)n2)cc1	-41	-1	-3	-1	66*	75*	19*	.
COc1ccccc1CNS(=O)(=O)c1ccc2c(c1)CC(C)N2C(=O)C1CC1 (centres undefined)	-2	-6	-5	-6	79*	106*	-1.1	18
Cc1ccc(-n2nc3c(=O)n(C(C)C(=O)NCCc4cccs4)nc(C)c3c2C)cc1 (centres undefined)	2	17	10	-1	53*	96*	-0.5	20
CCCN(C(=O)COC(=O)CCOc1ccccc1C)c1c(N)n(Cc2ccccc2)c(=O)[nH]c1=O	-6	6	5	0	2	.	.	.
O=[N+]([O-])c1ccc(P(=O)(Cc2ccccc2)c2ccccc2O)cc1 (centres undefined)	-5	-4	-1	10	-6	.	.	.
COC(=O)[C@@H]1C[C@@]2(O)[C@H](O)[C@H](O)[C@H](O)C[C@H]2N1Cc1cc(F)ccc1F	.	0	-2	.	50*	19	-0.47	.
COc1ccc(C2CC(c3cccs3)=NN2C(=O)CSc2nc3ccccc3s2)cc1 (centres undefined)	-1	34	0	0	74*	101*	-0.94	4
CCn1c2ccccc2c2nnc(SCC(=O)Nc3c(C)n(C)n(-c4ccccc4)c3=O)nc21	2	-27	-8	0	.	.	.	.
CCOc1ccccc1NC(=O)c1cccc(NC(=O)C2CCCC2)c1	-5	-10	0	2	63*	95*	0.46	4
COc1cccc(NC(=O)Cc2nnc(SCC(=O)NC3CCCCC3)n2C)c1	-5	3	0	5	-2	.	.	.
S=C(Nc1ccc(Cl)c(Cl)c1)NC1CCCCC1	25	30	9	0	-58	.	.	.
Cn1c(SCC(=O)N2c3ccccc3Sc3ccc(Cl)cc32)nnc1-c1ccco1	-4	.	.	5	-8	.	.	.
O=C(COC(=O)COc1ccc(Cl)cc1Cl)Nc1cccnc1Cl	0	63*	13	3	50*	12	-1	.
COc1ccc(C)cc1S(=O)(=O)N(CC(=O)Nc1cc([N+](=O)[O-])ccc1C)c1ccc(C)c(C)c1	-11	9	11	-1	51*	57	-0.35	14
O=C(CCCN1C(=O)/C(=C\c2ccccc2)SC1=S)Nc1ccc(C(=O)O)cc1	0	-2	-6	9	1	.	.	.
CCOC(=O)c1c(C)[nH]c(C)c1S(=O)(=O)N1CCN(c2ccc([N+](=O)[O-])cc2)CC1	-13	29	11	0	93*	-33	0.74	.
COc1ccc(C(=O)NCCc2c[nH]c3ccccc23)cc1	7	38	17	-8	0	.	.	.
SMILES	NS3 helicase inh	HSF1 activator	HSF1 inhib	HSP90 inh	Lipid droplet	Lipid drop inh	AML12 tox img	AML12 tox conf
O=C(NC(=S)Nc1ccc(N2CCOCC2)c(Cl)c1)c1cncc(Br)c1	-3	12	1	-1	0	.	.	.
COc1ccc(C=C2C(=O)OC(C)(C)OC2=O)cc1OC	-5	13	-4	2	-3	.	.	.
COc1ccccc1NC(=O)CN(c1ccc(C23CC4CC(CC(C4)C2)C3)cc1)S(C)(=O)=O	-17	3	6	4	.	.	.	.
Cc1ccc(CNC(=O)c2ccc(N3CCC4(CC3)CC(c3ccccc3)=NO4)c(NC(=O)c3ccc(Br)cc3)c2)cc1	1	-3	-5	8	73*	104*	0.66	-1
COc1ccc(CNC(=O)N2CCN(S(=O)(=O)c3ccc(C)cc3C)CC2)cc1	-1	-13	-5	0	82*	79*	-0.25	9
CCCn1nc2cc(C(=O)NCc3ccc(OC(F)(F)F)cc3)ccc2c1OCC	-6	6	1	-3	67*	98*	-0.66	6
Cc1ccc(-c2[nH]c3ccccc3c2SCCNC(=O)c2ccc(S(=O)(=O)N3CCOCC3)cc2)cc1	-3	26	2	-1	54*	91*	-0.72	1
Clc1cccc(Nc2nc(-c3ccncc3)cs2)c1	-13	40	17	2	91*	58	17*	.
Cn1nc(N)c2c(-c3ccc(Cl)cc3)c(C#N)c(N)nc21	-10	-8	-9	3	-4	.	.	.
O=c1cc(O)nc(-c2ccc(Cl)cc2)s1	7	5	3	-2	7	.	.	.
CCOC(=O)C1CCN(c2ccc(Cl)nn2)CC1	-9	-5	-4	1	5	.	.	.
Cc1ccc(-n2nc3c(c2NC(=O)C(C)C)CS(=O)(=O)C3)cc1	6	4	0	0	-10	.	.	.
O=C(CNc1cc(S(=O)(=O)N2CCCC2)ccc1OCC(F)(F)F)Nc1cccc(C(F)(F)F)c1	-5	11	10	2	54*	-4	0.042	.
Cc1ccccc1OCc1nnc(SCC(=O)Nc2ccc3c(c2)oc2ccccc23)n1C	2	-3	2	-2	93*	40	0.56	.
